The source of these data is ChEMBL document CHEMBL3297702, “Improving photodynamic inactivation of bacteria in dentistry: highly effective and fast killing of oral key pathogens with novel tooth-colored type-II photosensitizers” (J Med Chem, 2014).

In data set [1] the test system is Actinomyces naeslundii. In words: Photodynamic inactivation of biofilm of Actinomyces naeslundii T14V monospecies assessed as reduction of log10 CFU at 100 uM preincubated for 60 mins followed by irradiation with 600 mW/cm'2 for 120 secs measured after 28 hrs by agar plating method. The format is functional.
Data set [2] concerns Actinomyces naeslundii. In words: Photodynamic inactivation of Actinomyces naeslundii T14V assessed as reduction of log10 CFU at 10 uM incubated prior to irradiation with 50 j/cm'2 for 40 secs measured after 48 hrs by agar plating method (reference value: <1 no unit). The class given is functional. Summed up:
(§1)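 A. naeslundii T14V grown overnight at 37 °C, shaken, aerobically in BHI broth. Harvested at stationary phase, resuspended in PBS to 10^7–10^8 bacteria/mL (OD600). Mixed 1:1 with PS (final 0–250 µM) or water, 10 s incubation, then blue photopolymerizer light (1260 ± 50 mW/cm2) or dark. Tenfold dilutions plated on blood agar, aerobic 37 °C 48 h, CFU counted; medians of three independent experiments in triplicate.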

Data set [3] relates to Streptococcus mutans. Nature of the data set: Toxicity in Streptococcus mutans ATCC 25175 assessed as reduction of log10 CFU at 1 to 250 uM incubated for 10 secs to 15 mins under dark condition measured after 48 hrs by agar plating method. In outline: (§2)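 Dark controls. Overnight BHI cultures (EF, SM, AN aerobic; AA anaerobic; 37 °C) were washed into PBS at 10^7–10^8 cells/mL. They were mixed 1:1 with photosensitizer at final 0–250 µM and incubated 10 s, 7.5 min or 15 min, then kept in the dark for 20, 40 or 120 s. Tenfold dilutions were plated: EF on Mueller-Hinton agar, aerobic 24 h; SM on BHI agar, aerobic 48 h; AN on blood agar, aerobic 48 h; AA on BHI agar, anaerobic 48 h; all at 37 °C. CFU were compared with untreated controls; medians of three independent experiments in triplicate.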

The subject of data set [4] is Actinomyces naeslundii. Nature of the data set: Photodynamic inactivation of biofilm of Actinomyces naeslundii T14V polyspecies assessed as reduction of log10 CFU at 100 uM preincubated for 60 mins followed by irradiation with 600 mW/cm'2 for 120 secs measured after 28 hrs by agar plating method. The format is functional.
The subject of data set [5] is Actinomyces naeslundii. In words: Toxicity in Actinomyces naeslundii T14V assessed as reduction of log10 CFU at 1 to 250 uM incubated for 10 secs to 15 mins under dark condition measured after 48 hrs by agar plating method. The format is organism-based. Conditions: in vivo. In outline:
as §2

Data set [6] deals with Enterococcus faecalis. Nature of the data set: Photodynamic inactivation of biofilm of Enterococcus faecalis ATCC 29212 polyspecies assessed as reduction of log10 CFU at 100 uM preincubated for 60 mins followed by irradiation with 600 mW/cm'2 for 120 secs measured after 24 hrs by agar plating method. The class given is functional.
Data set [7] deals with Aggregatibacter actinomycetemcomitans. Nature of the data set: Toxicity in Aggregatibacter actinomycetemcomitans ATCC 43718 assessed as reduction of log10 CFU under dark condition at 1 to 250 uM incubated for 10 secs to 15 mins under dark condition measured after 48 hrs by agar plating method. Further details: species or system Y4. In outline: as §2
Data set [8] shares this test system. In words: Photodynamic inactivation of Aggregatibacter actinomycetemcomitans ATCC 43718 assessed as reduction of log10 CFU at 1 uM incubated prior to irradiation with 150 j/cm'2 for 120 secs measured after 48 hrs by agar plating method relative to control. The class given is functional, Y4. In outline: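 A. actinomycetemcomitans ATCC 43718 cultured overnight in BHI broth under anaerobic conditions, 37 °C with shaking. Stationary-phase cells were spun down, taken up in PBS to 10^7–10^8/mL, and combined 1:1 with PS (final 0–250 µM) or water. After 10 s they were irradiated at 1260 ± 50 mW/cm2 or kept dark. Serial dilutions went onto BHI agar, incubated anaerobically at 37 °C for 48 h, and CFU were scored. Results are medians from 3 experiments × triplicate versus untreated controls.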

In data set [9] the test system is Enterococcus faecalis. Nature of the data set: Toxicity in Enterococcus faecalis ATCC 29212 assessed as reduction of log10 CFU at 1 to 250 uM incubated for 10 secs to 15 mins under dark condition measured after 24 hrs by agar plating method. The format is organism-based. Conditions: in vivo. Summed up: as §2
For data set [10], the system named is Enterococcus faecalis. Nature of the data set: Photodynamic inactivation of biofilm of Enterococcus faecalis ATCC 29212 monospecies assessed as reduction of log10 CFU at 100 uM preincubated for 60 mins followed by irradiation with 600 mW/cm'2 for 120 secs measured after 24 hrs by agar plating method. The format is functional.
In data set [11] the test system is Actinomyces naeslundii. Nature of the data set: Photodynamic inactivation of Actinomyces naeslundii T14V assessed as reduction of log10 CFU at 100 uM incubated prior to irradiation with 25 j/cm'2 for 20 secs measured after 48 hrs by agar plating method (reference value: <1 no unit). The class given is functional. In outline:
as §1

Data set [12] relates to Aggregatibacter actinomycetemcomitans. Nature of the data set: Toxicity in Aggregatibacter actinomycetemcomitans ATCC 43718 assessed as reduction of log10 CFU under dark condition at 1 to 250 uM incubated for 10 secs under dark condition measured after 48 hrs by agar plating method. Further details: species or system Y4. Summed up: as §2
Data set [13] relates to Streptococcus mutans. Nature of the data set: Toxicity in Streptococcus mutans ATCC 25175 assessed as reduction of log10 CFU at 1 to 250 uM incubated for 10 secs under dark condition measured after 48 hrs by agar plating method. In outline:
as §2

Data set [14] concerns Actinomyces naeslundii. In words: Toxicity in Actinomyces naeslundii T14V assessed as reduction of log10 CFU at 1 to 250 uM incubated for 10 secs under dark condition measured after 48 hrs by agar plating method. Conditions: in vivo. The class given is organism-based. In outline: as §2
Data set [15] has as its system Actinomyces naeslundii. In words: Photodynamic inactivation of Actinomyces naeslundii T14V assessed as reduction of log10 CFU at 10 uM incubated prior to irradiation with 150 j/cm'2 for 120 secs measured after 48 hrs by agar plating method (reference value: <1 no unit). The format is functional. Summed up: as §1
A short description of data set [16]: Stability of the compound in D2O assessed as aggregate formation by measuring shift of spectrum in aromatic region at > 0.5 ppm at 50 to 90 degC by NMR analysis. The format is physicochemical.
Data set [17] is described as follows: Stability of the compound in D2O assessed as aggregation at 1 to 20 mM by NMR analysis. Particulars: 20000 µM. The format is physicochemical. In outline: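 ¹H NMR, aromatic region, in D2O at 1, 5, 10 and 20 mM; shifts referenced to external TMS, 1 ppm = 400 Hz; spectra compared across concentrations for dimerisation.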

As for `O=C1C(C[n+]2ccccc2)=Cc2cccc3cccc1c23.[Cl-]`, the log10cfu with Actinomyces naeslundii [1] was over 5; with Actinomyces naeslundii [2], over 5; in the data set with Actinomyces naeslundii [4], over 5; in the data set on Enterococcus faecalis [6], over 5; in data set [8], over 6; in the data set with Enterococcus faecalis [10] it was over 5. The log10cfu with Actinomyces naeslundii [11] was over 5. Besides, the Activity result (with Streptococcus mutans [3]; in the data set with Actinomyces naeslundii [5]; in [7]; in the data set with Enterococcus faecalis [9]) was “Non-toxic” throughout.
`C[N+](C)(CCO)CC1=Cc2cccc3cccc(c23)C1=O.[Cl-]`: the Activity result (in data set [12]; in the data set with Streptococcus mutans [13]; with Actinomyces naeslundii [14]) was “Non-toxic” each time. Also, the log10cfu is under 5 with Actinomyces naeslundii [2], over 6 in data set [8], under 5 in the data set on Actinomyces naeslundii [15] and over 5 in the data set on Actinomyces naeslundii [11].
For the compound `C[N+](C)(C)CC1=Cc2cccc3cccc(c23)C1=O.[Cl-]`, the Activity in data set [16] was determined as 70 mM. The Stability result in [17] was “Unstable”.
